From PubChem BioAssay
Statin myotox sup: protects C2C12 myotubes from simvastatin toxicity; ATP luminescence, 48 h; scaled: DMSO 0, geranylgeraniol control 100; rescue of ATP level, % at 7.49 µM; hit rate 0.78% among 330,000; AID 602340;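 active means mean ATP rescue above about 67%, or every replicate alone reaching that limit, limit read from the data, passing the limit was not always enough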;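 further: myotubes were challenged with 10 µM simvastatin during compound exposure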
FN deposition inh: fibronectin deposition inhibition; AH1F fibroblasts, Alexa488-fibronectin deposition fluorescence, overnight; inhibition, % at 12.6 µM; hit rate 0.086% among 350,000;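 active means mean inhibition across replicates of 30% or more, regardless of how many single replicates reach that level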
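Material: AH1F fibroblast monolayer depositing Alexa488-labelled fibronectin into matrix / Amount: 10000 AH1F cells per well / Signal: fluorescence 485/525 nm / Medium: DMEM, 2% serum / Compound: single dose, pinned / Incubation: 1 h cell adhesion before compound, then overnight fibronectin incubation / Reagent: Alexa488-FN, 24 nM final / Read-out: inhibition of fibronectin deposition signal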
FGF22 binding: FGF22 (human) thermal shift binding; Q9HCT0; hit rate 1.5% among 340,000; recombinant FGF22 thermal shift, SYPRO orange fluorescence; percent of sucrose octasulfate shift, DMSO zero; activity (Tm shift, normalised), % at 9.99 µM;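 active means mean Tm shift, scaled 0 neutral to 100 positive control, at about 1.3% or above, every replicate too, limit read from the data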
E-selectin induc: E-selectin induction on HUVECs; activation, % at 7.58 µM; hit rate 0.37% among 260,000; HUVEC E-selectin immunofluorescence imaging; normalized: neutral wells 0, TNF-alpha wells 100;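 active means mean E-selectin-positive cell signal at least 10% of the positive control, reached in at least 60% of replicates, without over 20% cell loss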
Target sequence (P16581 whole entry, looked up): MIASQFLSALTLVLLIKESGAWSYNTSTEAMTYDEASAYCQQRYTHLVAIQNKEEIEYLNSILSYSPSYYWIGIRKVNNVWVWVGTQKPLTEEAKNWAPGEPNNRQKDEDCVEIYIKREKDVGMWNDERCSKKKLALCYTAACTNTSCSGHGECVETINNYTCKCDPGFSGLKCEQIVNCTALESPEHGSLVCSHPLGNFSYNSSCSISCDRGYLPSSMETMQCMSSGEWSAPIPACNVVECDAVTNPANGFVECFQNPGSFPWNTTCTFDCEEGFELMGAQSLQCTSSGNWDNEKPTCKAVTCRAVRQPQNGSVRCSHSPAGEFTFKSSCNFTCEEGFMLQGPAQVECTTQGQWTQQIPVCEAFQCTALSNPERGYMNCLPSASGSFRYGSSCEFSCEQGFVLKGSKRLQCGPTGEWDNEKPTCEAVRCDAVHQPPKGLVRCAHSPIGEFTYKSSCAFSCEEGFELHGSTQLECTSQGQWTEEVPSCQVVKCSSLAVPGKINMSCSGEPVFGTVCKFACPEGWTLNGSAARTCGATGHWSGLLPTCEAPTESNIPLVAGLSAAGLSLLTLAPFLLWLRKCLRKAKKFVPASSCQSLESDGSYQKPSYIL
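System: HUVEC / Compound: single concentration / Signal: immunofluorescence imaging / Read-out: percent E-selectin-positive cells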
rRNA inh HTS: inhibitors of bacterial rRNA selective over humanized ribosomes; AID 720706; GFP signal change (wild-type ribosome), % (concentration not given with the values); hit rate 1.6% among 350,000; E. coli WT GFP vs humanized-ribosome RFP mutants, fluorescence, 24 h; stronger effect = lower value; DMSO median 0, no signal -100;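 active means significant combined selectivity score with lowered wild-type GFP, culture density cut under 30%, mutant RFP and density less affected; inactive means any of these conditions unmet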
SIRT5 block: inhibitors of human sirtuin-5 desuccinylase; Q9NXA8; Purified SirT5, succinyl-peptide AMC, trypsin-coupled fluorescence; inhibition, % at 15 µM; hit rate 1.1% among 330,000; AID 652115; in the data active means inhibition above about 15%
Large screens that a line does not name were inactive. Only some compounds are listed: those with a hit (about 4% of all), similar ones and a draw of the others.

CCC(=O)Nc1ccc2c(c1)OC[C@H](C)N(CCc1ccccc1)C[C@H](C)[C@H](OC)CN(C)C2=O	none (no result: FGF22 binding, SIRT5 block)
CCOC(=O)c1[nH]c2ccc(Br)cc2c1NC(=O)CCN1CCN(C(=O)OCC)CC1	Statin myotox sup 104 (no result: FGF22 binding, E-selectin induc, rRNA inh HTS, SIRT5 block)
COc1ccc(NC(=O)N2CCCCN3[C@H](C2)[C@@H](c2ccc(C#Cc4ccccc4)cc2)[C@@H]3CO)cc1	SIRT5 block 16 (no result: Statin myotox sup, FN deposition inh, E-selectin induc, rRNA inh HTS)
CNC[C@H]1Oc2c(NC(=O)Nc3ccc4c(c3)OCO4)cccc2C(=O)N([C@H](C)CO)C[C@@H]1C	none
COc1ccc(S(=O)(=O)Nc2ccc3c(c2)C(=O)N([C@H](C)CO)C[C@@H](C)[C@@H](CN(C)Cc2ccc(C(=O)Nc4ccccc4N)cc2)O3)cc1	none (no result: Statin myotox sup, FN deposition inh)
CC(C)(Cc1ccc(O)cc1)NC(=O)CC(=O)N/N=C/c1ccc(Cl)cc1	none (no result: E-selectin induc)
CC(C)(C)OC(=O)N1CCC[C@H]1C(=O)NCc1ccc(Cl)cc1Cl	FGF22 binding 65 (no result: Statin myotox sup, E-selectin induc)
CC(C)(C)OC(=O)N1CCC[C@H]1C(=O)N1CCC[C@H]1C(=O)NCc1ccc(F)cc1F	SIRT5 block 17 (no result: Statin myotox sup)
CCOC(=O)Cc1csc(NC(=O)CCSc2ccccc2)n1	FGF22 binding 2.5, rRNA inh HTS -21
CCCS(=O)(=O)c1nc(C)cc(C)c1S(C)(=O)=O	none (no result: E-selectin induc)
C[C@H](CO)N1C[C@H](C)[C@H](CN(C)S(=O)(=O)c2ccc(F)cc2)Oc2ccc(N(C)C)cc2CC1=O	none (no result: FN deposition inh, E-selectin induc)
Cc1[nH]c(=O)c(C#N)cc1-c1ccncc1	E-selectin induc 58
CCN1C(=O)[C@H]2[C@@H](c3ccc(-c4cccc(Cl)c4)cc3)N[C@@](CC(C)C)(C(=O)OC)[C@H]2C1=O	none (no result: SIRT5 block)
C[C@H](CO)N1C[C@H](C)[C@@H](CN(C)C(=O)NC2CCCCC2)OCCCC[C@H](C)Oc2ccc(NC(=O)Nc3cccc4ccccc34)cc2C1=O	Statin myotox sup 121.7 (no result: FN deposition inh)
COc1ccc(/C=C(\NC(=O)c2ccc([N+](=O)[O-])cc2)C(=O)NCCCN2CCOCC2)cc1	rRNA inh HTS -14.2
Cc1cc(C(F)(F)F)nc(SCCN2CCOCC2)c1C#N	FGF22 binding 43
COc1ccc(OCC(O)CN(CC(O)COc2ccc(OC)cc2)c2cccc(O)c2)cc1 (stereo not given)	rRNA inh HTS -30 (no result: E-selectin induc)
O=C(C1CCCC1)N1CCCCN2[C@H](CO)[C@H](c3ccc(C#CC4CC4)cc3)[C@@H]2C1	none (no result: Statin myotox sup, FN deposition inh, E-selectin induc, rRNA inh HTS)
O=C(CCl)Nc1cn(-c2ccccc2)nc1-c1ccc(F)cc1	rRNA inh HTS -23.9 (no result: Statin myotox sup)
C[C@@H]1CN([C@H](C)CO)C(=O)c2cc(/C=C/c3ccccc3)cnc2O[C@H]1CN(C)S(=O)(=O)c1ccc(F)cc1	none
CC(C)NC(=O)Nc1ccc2c(c1)CC(=O)N([C@H](C)CO)C[C@H](C)[C@@H](CN(C)C(=O)Nc1ccc(C(F)(F)F)cc1)O2	none (no result: FN deposition inh)
O=C(NCc1ccccn1)c1ccc(N2CCCC2)c([N+](=O)[O-])c1	FGF22 binding 43 (no result: E-selectin induc)
CO[C@H]1CC[C@H]2CCN(C)C(=O)[C@@H](C)N(C)C(=O)c3cc(C#N)ccc3OC[C@@H]1O2	none
C/C=C/c1ccc([C@H]2[C@@H](CO)N(C(=O)CC)[C@@H]2CN(C)C(=O)NC(C)C)cc1	SIRT5 block 18.0 (no result: Statin myotox sup, FGF22 binding)
CCc1ccc(Nc2ccc(C(N)=O)cc2[N+](=O)[O-])cc1	FGF22 binding 44 (no result: E-selectin induc)
Cc1ccc(NC(=S)N(C)N)cc1Cl	rRNA inh HTS -25
CC(C)(C)OC(=O)N1CCC[C@@H]1C(=O)N1CCC[C@H]1C(=O)NCc1ccccc1	none (no result: Statin myotox sup, SIRT5 block)
C[C@H](CO)N1C[C@H](C)[C@H](CN(C)CC2CC2)Oc2cc(C#Cc3ccccc3)ccc2S1(=O)=O	none
COCC(=O)N1[C@H](CO)[C@H](c2ccccc2)[C@H]1CNC(=O)c1ccccn1	none
O=C(NCCc1ccccc1)C1CCN(C2CCN(C(=O)CC3=CCCCC3)CC2)CC1	none
C[C@H]1CN([C@@H](C)CO)S(=O)(=O)c2ccc(C#CC3CC3)cc2O[C@H]1CN(C)C	none (no result: FN deposition inh)
CCCOc1ccc(N2C(=O)CC(N(CCc3ccc(OC)cc3)C(=O)/C=C/C(=O)O)C2=O)cc1 (stereo not given)	SIRT5 block 41.7 (no result: Statin myotox sup, E-selectin induc)
CCOC(=O)CCc1c(C)n[nH]c1C	FGF22 binding 43.0 (no result: Statin myotox sup, E-selectin induc, rRNA inh HTS)
CN(C)CCCNC(=O)C[C@@H]1CC[C@H]2[C@@H](COc3ccc(NC(=O)c4cccc(F)c4)cc3C(=O)N2C)O1	none
COC(=O)[C@@]12C[C@@H](CC(=O)NCc3ccccc3)C(=O)N(Cc3cccc4ccccc34)C1=CCC(C)(C)C2	FGF22 binding 19.9 (no result: Statin myotox sup)
CO[C@H]1CN(C)C(=O)c2ccc(NC(=O)Nc3cccc(F)c3)cc2OC[C@@H](C)N(C(=O)Nc2c(C)noc2C)C[C@@H]1C	none (no result: SIRT5 block)
CC(C)CCNC(=O)[C@H](Cc1ccccc1)N1Cc2ccccc2C1=O	E-selectin induc 75.5
Cc1ccc(S(=O)(=O)Nc2ccc3c(c2)C(=O)N([C@H](C)CO)C[C@H](C)[C@H](CN(C)Cc2ccc(C(=O)Nc4ccccc4N)cc2)O3)cc1	Statin myotox sup 82 (no result: FN deposition inh, SIRT5 block)
COc1ccc(NC(=O)N(C)C[C@H]2Oc3c(NS(=O)(=O)c4ccc(F)cc4)cccc3C(=O)N([C@H](C)CO)C[C@H]2C)cc1	none (no result: FN deposition inh, SIRT5 block)
CCCCN(C(=O)c1cc(OC)c(OC)c(OC)c1)C1=CC2CCC(C1)N2C (stereo not given)	none (no result: FN deposition inh, FGF22 binding, E-selectin induc, rRNA inh HTS, SIRT5 block)
COc1ccc(NC(=O)Nc2ccc3c(c2)C(=O)N([C@H](C)CO)C[C@H](C)[C@@H](CN(C)CC2CCCCC2)OCCCC[C@@H](C)O3)cc1	none (no result: FN deposition inh)
COc1ccc(NC(=O)N(C)C[C@H]2OCCCC[C@H](C)Oc3ccc(NC(=O)C4CCCCC4)cc3C(=O)N([C@H](C)CO)C[C@@H]2C)cc1	none (no result: Statin myotox sup, FN deposition inh)
CNC[C@H]1Oc2c(N)cccc2C(=O)N([C@H](C)CO)C[C@@H]1C	SIRT5 block 3.0
O=C(Nc1ccccc1Cl)NC1(C(=O)N2CCCCC2)CCCCC1	Statin myotox sup 101 (no result: FN deposition inh, FGF22 binding, E-selectin induc, rRNA inh HTS, SIRT5 block)
COc1ccccc1C(=O)OCc1c(-c2ccccc2)ncc2ccccc12	rRNA inh HTS -25 (no result: SIRT5 block)
COc1ccc(CCN(Cc2cc3ccc(C)cc3n3nnnc23)C(C)=O)cc1OC	SIRT5 block 26 (no result: Statin myotox sup, E-selectin induc)
Cc1ccc(S(=O)(=O)N(C)C[C@@H]2Oc3c(NC(=O)Nc4ccc5c(c4)OCO5)cccc3C(=O)N([C@@H](C)CO)C[C@@H]2C)cc1	none (no result: FN deposition inh)
Cc1ccc(S(=O)(=O)N[C@H]2CC[C@@H](CCn3cc(C4CCCC4)nn3)O[C@@H]2CO)cc1	none
C[C@@H]1CN([C@@H](C)CO)S(=O)(=O)c2ccc(C#Cc3ccccc3)cc2O[C@@H]1CN(C)CC1CC1	E-selectin induc 130.6
C[C@@H]1CCCCO[C@@H](CN(C)Cc2ccc(C(F)(F)F)cc2)[C@H](C)CN([C@@H](C)CO)C(=O)c2cc(NS(=O)(=O)c3ccc(F)cc3)ccc2O1	SIRT5 block 19.0 (no result: Statin myotox sup)
